# In ChEMBL document CHEMBL1153739, “Chemical constituents of the bark of Machilus wangchiana and their biological activities” (J Nat Prod, 2009):
# How the values were obtained:
# [1] = Hepatoprotective activity in rat WB-F344 cells assessed as inhibition of D-galactosamine-induced cytotoxicity at 100 uM treated 1 hr before D-galactosamine challenge after 24 hrs by MTT assay; type: functional
# Procedure, shortened: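 Cells plated at 1 × 10⁴ per well in DMEM with 10% fetal calf serum, penicillin and streptomycin, precultured 24 h at 37 °C, 5% CO₂. Sample added in fresh medium 1 h before 50 mM DL-galactosamine for 24 h. Sample toxicity run in parallel without galactosamine. MTT 0.5 mg/mL for 4 h, formazan dissolved in DMSO, OD 490 nm, % inhibition calculated.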
# [2] = Antiinflammatory activity in rat PMNC assessed as inhibition of platelet activating factor-induced beta-glucuronidase release at 10 uM treated 15 mins before PAF by spectrophotometry; type: functional
# BGC-823 = assay: Cytotoxicity against human BGC823 cells; type: functional, cell-based
# A2780 = assay: Cytotoxicity against human A2780 cells; type: functional, cell-based
structure (smiles),measurement,setting,value
CCO[C@H](c1ccc(O)c(OC)c1)[C@@H](C)C(C)=O,inhibition at 100 µM,[1],54%
same,inhibition at 10 µM,[2],42%
COc1cc([C@@H](O)[C@@H](C)C(C)=O)ccc1O,inhibition at 100 µM,[1],43%
COc1cc([C@@H]2c3c(cc(OC)c(O)c3OC)C[C@@H](C)[C@H]2C)ccc1O,inhibition at 10 µM,[2],47%
COc1cc([C@H]2c3cc(O)c(OC)cc3C[C@@H](C)[C@@H]2C)ccc1O,inhibition at 10 µM,[2],48%
COc1cc([C@H]2OC(=O)[C@](C)(O)[C@@H]2C)ccc1O,inhibition at 100 µM,[1],39%
same,inhibition at 10 µM,[2],76%
COC(=O)c1cc(OC)c2c(c1-c1c(CO)cc(OC)c3c1OCO3)OCO2 [BICYCLOL],inhibition at 100 µM,[1],41%
CC[C@@]1(O)C(=O)OCc2c1cc1n(c2=O)Cc2cc3ccccc3nc2-1 [CAMPTOTHECIN],IC50,BGC-823,0.21 µM
C#CCCCCCCCC/C=C/C1=C[C@H](C)OC1=O [HAMABIWALACTONE A],inhibition at 10 µM,[2],60%
COc1cc(C[C@@H](C)[C@@H](C)Cc2ccc(O)c(OC)c2)ccc1O [MESODIHYDROGUAIARETIC ACID],inhibition at 10 µM,[2],54%
COc1cc([C@@H](OC)[C@@H](C)C(C)=O)ccc1O,inhibition at 100 µM,[1],47%
same,inhibition at 10 µM,[2],67%
C=C1OC(=O)/C(=C/CCCCCCCCCCCCCCCCC)[C@H]1O,IC50,A2780,2.66 µM
same,IC50,BGC-823,0.13 µM
O=C(O)C[C@]12OC(=O)C[C@H]1O[C@@H]1Cc3c(O)cc(O)cc3O[C@@H]12,inhibition at 100 µM,[1],40%
same,inhibition at 10 µM,[2],46%
